ChEMBL document CHEMBL1125042, “Hypolipidemic activity of rifamycin derivatives” (J Med Chem, 1990)
Converted amounts (≈) assume the structure as drawn.

Tests used:
[1] = species: Rattus norvegicus; assay: Hypolipidemic activity was determined in male rats, and high-density lipoprotein level was determined; type: functional
Procedure, shortened: (§1)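 Male Wistar rats (200–230 g), eight per group, were dosed orally in PEG 400 at 8 a.m. for 4 days, plus a second dose at 4 p.m. on day 4. Rats were fasted 16 h and killed 16 h after the last dose. Sera from pairs of rats were pooled. LDL (up to 1.040 g/cm³) was separated by ultracentrifugation and the HDL infranatant taken. Cholesterol was measured enzymatically. Results are % versus vehicle control, mean ± SEM of four pools, Student's t test.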

[2] = species: Rattus norvegicus; assay: Hypolipidemic activity was determined in male rats, and low-density lipoprotein level was determined; type: functional; procedure, shortened: as §1
[3] = system: Staphylococcus aureus; assay: Antibacterial activity against Staphylococcus aureus 10B; type: functional
Procedure, shortened: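 Agar dilution on DST agar with 2-fold drug dilutions. Inoculum of 10⁴ viable S. aureus 10B was taken from liquid-nitrogen stock, thawed 30 min and not subcultured. It was applied by multipoint replicator and incubated overnight at 37 °C. MIC is the lowest concentration inhibiting growth relative to control cultures.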

[4] = species: Rattus norvegicus; assay: Compound was tested for hypolipidemic activity in male rats, cholesterol was determined in serum.; type: functional; procedure, shortened: as §1
[5] = system: Rattus norvegicus; assay: Hypolipidemic activity was determined in male rats, cholesterol was determined in high-density lipoproteins at 100 mg/kg; type: functional, organism-based; design: dose 100 mg/kg
Procedure, shortened: (§2)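 Groups of eight male Wistar rats (200–230 g) dosed orally in PEG 400, either daily for 7 days (killed 24 h after the last dose) or for 4 days with a second dose on day 4 (killed 16 h later). Fasted 16 h. Paired sera pooled, lipoproteins separated by ultracentrifugation (1.006 and 1.040 g/cm³), HDL taken as the infranatant. Cholesterol measured enzymatically; % vs vehicle, mean ± SEM of four pools.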

[6] = system: Rattus norvegicus; assay: Hypolipidemic activity was determined in male rats, cholesterol was determined in high-density lipoproteins at 30 mg/kg; type: functional, organism-based; design: dose 30 mg/kg; procedure, shortened: as §2
[7] = system: Rattus norvegicus; assay: Hypolipidemic activity was determined in male rats, cholesterol was determined in low-density lipoproteins at 100 mg/kg; type: functional, organism-based; design: dose 100 mg/kg; procedure, shortened: as §2
[8] = system: Rattus norvegicus; assay: Compound was tested for hypolipidemic activity in male rats, cholesterol level was determined in serum at 30 mg/kg; type: functional, organism-based; design: dose 30 mg/kg; procedure, shortened: as §1
[9] = system: Rattus norvegicus; assay: Hypolipidemic activity was determined in male rats, and serum cholesterol level was determined at 100 mg/kg
[10] = system: Rattus norvegicus; assay: Hypolipidemic activity was determined in male rats, and low-density lipoprotein level was determined at 30 mg/kg

MIC [3]	Compound	Activity [1]	Activity [2]	Activity [4]	Serum HDL-cholesterol [5]	Serum HDL-cholesterol [6]	Serum LDL-cholesterol [7]	Serum cholesterol [8]	Serum cholesterol [9]	Serum LDL-cholesterol [10]
1 µg/mL (≈ 1.08 µM)	COc1c(C)c2c3c4c1C(=O)C(=C(N1CCN(Cc5c(C)cc(C)cc5C)CC1)C4=O)NC(=O)/C(C)=C\C=C\C(C)C(O)C(C)C(O)C(C)C(OC(C)=O)C(C)C(OC)/C=C/OC(C)(O2)C3=O (stereo not given)	-6%	1%	-4%						
	CCOC(=O)C(C)(C)Oc1ccc(Cl)cc1				-34%	-13%	14%	-15%	-30%	-8%
